5 compounds from ChEMBL document CHEMBL4428081, “Selective AKR1C3 Inhibitors Potentiate Chemotherapeutic Activity in Multiple Acute Myeloid Leukemia (AML) Cell Lines” (ACS Med Chem Lett, 2016) can be followed below.

The test system of experiment [1] is HL-60. The experiment in a line: Cytotoxicity against human HL60 cells assessed as reduction in cell viability up to 100 uM at 72 hrs by MTS assay. The format is functional, cell-based. In short, it runs like this: (§1)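 HL-60 human acute promyelocytic leukemia cells exposed to AKR1C3 inhibitor alone, with no chemotherapeutic, over a range up to 100 μM. Lower working range was 0.1–1 μM. Read-out was cell viability relative to untreated control.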

For experiment [2], the system named is KG-1a. The experiment in a line: Cytotoxicity against human KG1a cells expressing AKR1C3 assessed as reduction in cell viability at >25 uM at 72 hrs by MTS assay. In kind it is functional, cell-based.
The target in experiment [3] is T1, Aldo-keto reductase family 1 member C3 (Homo sapiens) (UniProt P42330).
T1 sequence (whole entry): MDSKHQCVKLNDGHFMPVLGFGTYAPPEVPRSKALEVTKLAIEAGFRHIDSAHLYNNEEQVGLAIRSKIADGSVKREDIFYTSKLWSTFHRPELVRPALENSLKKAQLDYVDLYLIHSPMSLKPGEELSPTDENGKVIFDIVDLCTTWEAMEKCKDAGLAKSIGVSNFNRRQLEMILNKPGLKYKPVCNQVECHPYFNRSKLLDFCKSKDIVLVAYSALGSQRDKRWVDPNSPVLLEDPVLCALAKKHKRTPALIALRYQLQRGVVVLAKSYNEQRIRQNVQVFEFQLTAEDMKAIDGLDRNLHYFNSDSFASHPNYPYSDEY
Nature of the experiment: Inhibition of AKR1C3 in human HL60 cells assessed as potentiation of etoposide-induced cytotoxicity by measuring reduction in cell viability at 0.1 uM coincubated with etoposide at 1 uM after 72 hrs by MTS assay (reference value: 40%). The format is cell-based. The essentials: (§2)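 HL-60 or KG1a cells were coincubated with inhibitor and etoposide for 72 h, then cell viability was read. Values are mean ± SD (n = 6). Treatments were compared with control by two-tailed t test.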

Experiment [4] has as its target T1, Aldo-keto reductase family 1 member C3 (Homo sapiens). Nature of the experiment: Inhibition of AKR1C3 in human KG1a cells assessed as potentiation of etoposide-induced cytotoxicity by measuring reduction in cell viability at 0.1 uM coincubated with etoposide at 1 uM after 72 hrs by MTS assay. In kind it is cell-based. The essentials:
as §2

Experiment [5] shares this target. The experiment in a line: Inhibition of AKR1C3 in human HL60 cells assessed as potentiation of etoposide-induced cytotoxicity by measuring reduction in cell viability pre-treated with 0.1 to 1 uM compound for 24 hrs followed by 1 uM etoposide exposure for additional 72 hrs by MTS assay. The format is cell-based.
The target of experiment [6] is T2, Aldo-keto reductase family 1 member C3 (Homo sapiens, UniProt P42330). The experiment in a line: Inhibition of N-terminal His6-tagged human recombinant AKR1C3 in presence of NADPH by fluorescence assay.
Experiment [7] concerns the target T1, Aldo-keto reductase family 1 member C3 (Homo sapiens). The experiment in a line: Inhibition of AKR1C3 in human HL60 cells assessed as potentiation of etoposide-induced cytotoxicity by measuring reduction in cell viability at 0.1 uM coincubated with etoposide at 0.5 uM after 72 hrs by MTS assay (reference value: 20%). In kind it is cell-based. The essentials: as §2

For experiment [8], the target named is Aldo-keto reductase family 1 member C2 (Homo sapiens, UniProt P52895). Nature of the experiment: Inhibition of recombinant AKR1C2 (unknown origin) assessed as reduction in S-tetralol catalyzed oxidation in presence of NADPH by fluorescence assay.
Chain of Aldo-keto reductase family 1 member C2 (P52895 whole entry): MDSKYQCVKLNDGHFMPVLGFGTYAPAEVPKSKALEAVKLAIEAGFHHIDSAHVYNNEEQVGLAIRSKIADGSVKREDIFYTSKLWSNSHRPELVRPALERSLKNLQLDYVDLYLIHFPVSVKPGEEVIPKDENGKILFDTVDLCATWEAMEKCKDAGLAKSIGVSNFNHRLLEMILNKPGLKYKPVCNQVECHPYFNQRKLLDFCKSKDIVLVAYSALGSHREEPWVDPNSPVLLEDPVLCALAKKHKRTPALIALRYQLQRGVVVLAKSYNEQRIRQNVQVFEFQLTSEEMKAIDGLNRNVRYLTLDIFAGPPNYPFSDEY
The species named for the next experiment is Homo sapiens. The experiment in a line: Selectivity ratio of IC50 for recombinant AKR1C2 (unknown origin) to IC50 for recombinant AKR1C3 (unknown origin).
Experiment [9] addresses T2, Aldo-keto reductase family 1 member C3. The experiment in a line: Inhibition of recombinant N-terminal His-tagged AKR1C3 (unknown origin) assessed as rate of change of pyridine nucleotide absorbance in presence of NADPH.
Experiment [10] concerns HL-60. Nature of the experiment: Cytotoxicity against human HL60 cells assessed as reduction in cell viability at 50 uM at 72 hrs by MTS assay. In kind it is functional, cell-based. The essentials: as §1
Experiment [11] deals with HL-60. Nature of the experiment: Cytotoxicity against human HL60 cells assessed as reduction in cell viability at 0.1 to 1 uM at 72 hrs by MTS assay. In kind it is functional. In short, it runs like this:
as §1

The test system of experiment [12] is KG-1a. Nature of the experiment: Cytotoxicity against human KG1a cells expressing AKR1C3 assessed as reduction in cell viability at 1 uM at 72 hrs by MTS assay. The format is functional.
The test system of experiment [13] is HL-60. Nature of the experiment: Downregulation of AKR1C3 expression in human HL60 cells at 1 to 10 uM after 72 hrs by Western blot analysis. In kind it is functional, cell-based. In short, it runs like this: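 KG1a and HL-60 cells were incubated with inhibitor at 1, 5 and 10 μM. AKR1C3 expression levels were determined after 48 h and 72 h incubation.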

Active and inactive are the calls of the source. The rule behind the calls is not given here.

Regarding `CC(C)=CCc1ccc(/C=C/C(=O)O)cc1OC(=O)CCc1ccccc1`, the outcome in the experiment on HL-60 [1] was inactive. The result with KG-1a [2] was Active. In addition, the Activity in [3] is 80%; in experiment [4], 54%; in experiment [5], 80 to 95%.
As for `C[C@@H]1C(O)=C(C(N)=O)C(=O)[C@@]2(O)C(O)=C3C(=O)c4c(O)cccc4[C@@](C)(O)[C@H]3C[C@@H]12`, in [6], the IC50 was 501 nM.
In the case of `CC(C)=CCc1cc(/C=C/C(=O)O)ccc1NC(=O)CCc1ccccc1`, the outcome in the experiment with HL-60 [1] was inactive. The outcome in the experiment with KG-1a [2] was Active. Moreover, the Activity was 57% in [3], 25% in experiment [7], 42% in experiment [4] and 80 to 95% in experiment [5].
In the case of `CC(=O)O[C@]1(C(C)=O)CC[C@H]2[C@@H]3C[C@H](C)C4=CC(=O)CC[C@]4(C)[C@H]3CC[C@@]21C` [MEDROXYPROGESTERONE ACETATE], the IC50 in experiment [8] is 3980 nM; in [9], 2510 nM. For the same compound, in the experiment listed under Homo sapiens, the Ratio IC50 turned out to be 0.66.
Regarding `CC(C)=CCc1ccc(/C=C/C(=O)O)cc1NC(=O)CCc1ccccc1`, the outcome in the experiment with HL-60 [10] and with HL-60 [13] was Active. Further, the Activity with HL-60 [11] was 8%; in the experiment with KG-1a [12] it was 20%; in experiment [3], 52%; in experiment [7], 45%; in [4], 40%; in [5], 80 to 95%.
